Experimental data: PubChem BioAssay AID588830 (Broad Institute, 2011)
The source made the active and inactive calls.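 How the source made its calls: active means fitted IC50 for falling signal at or below ten times the top tested dose; inconclusive means flat fit with 30 to 70% signal loss, or poor fit; inactive means the rest.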

System: not listed separately
Assay: ATP-based viability of SR-BI CHO cells – cell-based, CellTiter-Glo luminescence, 3 h, dry powder, cytotoxicity control for SR-BI HDL uptake inhibitor project, dose response (AID 588830)
Conditions: ldlA[mSR-BI] CHO cells viability, CellTiter-Glo ATP, 3 h; at 35 µM (top of the series)
Method in brief: (§1)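 System: ldlA[mSR-BI] cells | Buffer or medium: Ham's F12 with 10% FCS and PSG | Doses: 8-concentration series per compound, added by pin transfer | Timing: 3 h compound exposure at 37 °C, 10 min reagent incubation | Measured by: Luminescence of cellular ATP via Cell Titer Glo reagent | Measure: Cytotoxicity IC50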

Row | Compound | activity change, negative = cytotoxicity
1 | N#Cc1sc2nc(C3CC3)cc(-c3ccc(Cl)cc3)c2c1N | -7.15% (inactive)
2 | C[C@@H]1CN([C@H](C)CO)C(=O)c2cc(NC(=O)Cc3cn(C)c4ccccc34)ccc2O[C@H]1CN(C)S(C)(=O)=O | 3.58% (inactive)
3 | C[C@H]1CN([C@@H](C)CO)C(=O)c2cc(NC(=O)Cc3cn(C)c4ccccc34)ccc2O[C@@H]1CN(C)S(=O)(=O)c1ccc(F)cc1 | 1.18% (inactive)
4 | Cc1cc(C)c2c(c1)NC(c1cc3c(cc1Br)OCO3)C1CC=CC21 (stereo not drawn) | -9.46% (inactive)
5 | C[C@H]1CN([C@@H](C)CO)C(=O)c2cccc(NC(=O)Nc3ccccc3)c2O[C@@H]1CN(C)S(C)(=O)=O | -1.01% (inactive)
6 | CC(C)OCCCNC(=O)c1ccc(C2SCC(=O)N2Cc2ccco2)cc1 (stereo not drawn) | -4.74% (inactive)
7 | O=C(Nc1ccc(-c2nc3cc(NC(=O)c4ccc(NC(=O)c5cccc6ccccc56)cc4)ccc3[nH]2)cc1)c1ccc(NC(=O)c2cccc3ccccc23)cc1 | 2.1% (inactive)
8 | COc1ccc([C@H]2CC(=O)C=C(c3cccc4c3sc3ccccc34)C2)cc1OC | -5.27% (inactive)
9 | COc1ccc(OC)c(CCNC(=O)c2ccc3c(c2)N(Cc2ccc(F)cc2)CCS3)c1 | -5.33% (inactive)
10 | C[C@H]1CN([C@@H](C)CO)C(=O)c2cccc(N(C)C)c2O[C@@H]1CN(C)Cc1ccc(Cl)c(Cl)c1 | -3.41% (inactive)
11 | COC(=O)c1cn(C(=O)c2cccc3ccccc23)c2ccccc12 | -13.3% (inactive)

System: ldlA[mSR-BI] CHO cells viability, CellTiter-Glo ATP, 3 h
Assay: as above
Conditions: not given
Method in brief: as §1

Row | Compound | IC50
12 | Cc1ccc2oc(-c3cccc(NC(=O)c4cc(-n5cnnc5)ccc4Cl)c3)nc2c1 | 12.8 µM
13 | CCOc1ccccc1/C=C/c1onc(C)c1S(=O)(=O)N1CCC(C(=O)NC(C)(C)C)CC1 | > 70 µM (inactive)
14 | O=C(Nc1ccc(-c2nc3ccc(NC(=O)c4ccccc4)cc3[nH]2)cc1)c1ccccc1 | > 70 µM (inactive)
15 | Cc1cc(C(=O)C(C)OC(=O)C2=NNC(=O)CC2)c(C)n1-c1ccc(OC(F)F)cc1 (stereo not drawn) | > 70 µM (inactive)
16 | Cc1ccc(-c2nnc(N3CCC(C)CC3)c3ccccc23)cc1C | 68.5 µM
17 | C[C@H]1CN([C@@H](C)CO)C(=O)c2cccc(NC(=O)Nc3ccccc3)c2O[C@@H]1CN(C)Cc1ccc(C(F)(F)F)cc1 | 66.6 µM
18 | O=C(Nc1cc(Cl)ccc1Cl)c1cc(Cl)ccc1NS(=O)(=O)c1ccc(Cl)c([N+](=O)[O-])c1 | > 70 µM (inactive)
